36 sequences from the EternaBench riboswitch data can be followed below.

The test system of this series is MS2 coat protein. Kind of series: apparent Kd, MS2 coat protein; higher = weaker binding; RNA-MaP array; FMN 200 µM where present. In a few lines:
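Binding was read on Illumina sequencing-chip clusters where stalled E. coli RNA polymerase had transcribed each design. A titration of SNAP-549-labelled MS2 coat protein began at 0.7 or 1.5 nM and doubled to 3 µM, once without ligand and once with constant ligand, in 100 mM Tris-HCl pH 7.5, 80 mM KCl, 4 mM MgCl2, BSA, DTT, yeast tRNA and Tween-20. The apparent Kd is the median of filtered per-cluster binding-curve fits, based on green signal normalised to red-channel RNA signal and control-cluster median Fmax.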

[1] abbreviates: designed as: OFF switch for flavin mononucleotide, no ligand.
[2] abbreviates: ligand present: flavin mononucleotide, designed as: OFF switch for flavin mononucleotide.
Where [3] appears, read: designed as: ON switch for flavin mononucleotide, no ligand.
[4] abbreviates: ligand present: flavin mononucleotide, designed as: ON switch for flavin mononucleotide.

Usually apparent Kd stands for a dissociation constant that holds for the conditions of the assay. In the case of “AGAGCCUCGUGAGGAUAUACAUGAGGAUCACCCAUGUAAUAAAGUGAACGGAGGAAACUCCGAAUGUAGAAGGCACGAGGCUCA”, the “apparent Kd” value under setting [1] is 44.5 nM and the “apparent Kd” value under setting [2] was 391 nM.
The matching figures for “AUCAUGAGAGGAUAUACAUGAGGAUCACCCAUGUGGUCAUCUCCACGGGCUCAAUUACGUAGAAGGCUCAUUUG”: 18 nM and 66.2 nM.
The matching figures for “AAUGUGUCAGGAUAUUGUUAGUUUAGUUGUUUGUAUUAGUUCGAGAAGGGACAUGAGGAUCACCCAUGUUGUAA”: 40.1 nM and 31.9 nM.
Consider “GGAUAGGACAGAGGAUAUACGUGCUAGAGAUACUAGCAAAAUUUCCUCACAUGAGGAUCACCCAUGUAGAAGGCUGUCCUAUGG”, for which the “apparent Kd” value worked out at 16.6 nM under setting [1] and 402 nM under setting [2].
For the sequence “UACAUUACUUAGAAGGGAUAUAUAUAAUUUUAGUCAGGAUAUAGAUACAAUACAACAUGAGGACAUGAGGAUCACCCAUGUAUU”, the “apparent Kd” value worked out at 17.9 nM under setting [3] and 13.4 nM under setting [4].
Take “ACAGCGUGAGGAUAUACAUGAGGAUCACCCAUGUAUGGCAGGUUAUCCUGUCGUGAGUGUAGAAGGCACGCUGU”: the “apparent Kd” value is, setting by setting: under setting [1], 17.4 nM; under setting [2], 58.9 nM.
For “UUGAUUAUACAAGGAUAUCAAUUGUAAUUAAGACUUACAUGAGGAUCACCCAUGUUAAUAUUUUAUGAGAAGGUGUAUUUUCAG”, the “apparent Kd” value runs as follows: under setting [3], 38.3 nM; under setting [4], 25.7 nM.
In the case of “CAUUAUUAUCGAGGAUAUCCUAUUGAAAUUCUGGGAGAAGGCGGACUCAACAUGAGGAUCACCCAUGUGGGACGGAUGCUAGGG”, the “apparent Kd” value was found to be 22.9 nM under setting [1] and 20 nM under setting [2].
Regarding “GACUGAAUACAGAAGGUGUUUGACAUGAGGAUCACCCAUGUGUUAUUCAGAUUCAUAGAAUAUAACAAGGAUAUGUAUAUAUCA”, the “apparent Kd” value is, setting by setting: under setting [3], 228 nM; under setting [4], 61.6 nM.
Consider “CAUUUGUGAGGAUAUCAGGUGUGCUAGCGUACUGGUACAUCUGAGAAGGCACAUGAGGAUCACCCAUGUUCCUU”, for which the “apparent Kd” value is 12.8 nM under setting [1] and 30 nM under setting [2].
Turning to “GUUUCGUGAGGAUAUGUGGCUUCGAUCGUGCGAAAAAGGCUACAGAAGGCACAUGAGGAUCACCCAUGUUCCUC”, the “apparent Kd” value was found to be 119 nM under setting [1] and 568 nM under setting [2].
The matching figures for “ACUUGUUAUUUAAUCAUUGAAUUGUAGGAUAUACUUACAUGAGGAUCACCCAUGUUAACAUGGAUGUAGAAGGACAUCUCAUUU”: 98.9 nM and 55.1 nM.
For “ACUGUCCGAGAGAAGGGAACAUGAGGAUCACCCAUGUUACCUCACCUGGUGACGGAACUCCAAGUUCAGGAUAUCUCGAGCGGC”, in that order: 4.85 nM and 5.98 nM.
Regarding “AUCAGCUCGUCAGGAUAUACGUCACUGCGUCAGCCGUGUGGUAAGAUCACAUGAGGAUCACCCAUGUAGAAGGGACGAGCUGAU”, the “apparent Kd” value is, setting by setting: under setting [1], 16.6 nM; under setting [2], 247 nM.
On to “GCAAAAGUCCUGAGGGUAGGAGACAGAAGGGCACCGGGAUCACUCCACAUGAGGAUCACCCAUGUGCAGGAUAUGUCGGCUGAA”, for which the “apparent Kd” value by setting is: under setting [1], 22.3 nM; under setting [2], 327 nM.
For “GUCAGCUCGUGAGGAUAUACAACACUGCUUCGGCAUUGUAUUAAGAUCACAUGAGGAUCACCCAUGUAGAAGGCACGAGCUGAU”, in that order: 9.1 nM and 109 nM.
For “GUAUUUUGAGGAUAUACUAUUAACCACAUGAGGAUCACCCAUGUUCUAUCAUGAAUUUAUGUAGAAGGCAGAAUGC”, in that order: 71.8 nM and 128 nM.
Take “CAUGUGUUAGGAUAUGCACCGAUCUCCGAAAGGAGAUCGGUGCAGAAGGAACAUGAGGAUCACCCAUGUUGAUG”: the “apparent Kd” value by setting is: under setting [1], 39.9 nM; under setting [2], 140 nM.
“UCGACUAGCGCCAGUCGAACAUGAGGAUCACCCAUGUACUCCAGAAGGCCGCCCAAGAACGGAGUGGAGGAUAUGGAGGUUCUC”: the “apparent Kd” value is 42.9 nM under setting [3] and 30.4 nM under setting [4].
With “UUAUCUAUGUAAGGAUAUCGAUGAUAUACGCAUCCGACAUGAGGAUCACCCAUGUUUUAUUUUGUCGAGAAGGUACAUUGUCGG”, the “apparent Kd” value worked out at 61.1 nM under setting [3] and 53.5 nM under setting [4].
For “UGCGACCUAGGAUAUACAUGAGGAUCACCCAUGUGAUUCGGUGGCGCGAUCCUUGAAAGUAGAAGGAGGAGCAA”, the “apparent Kd” value under setting [1] is 40.1 nM and the “apparent Kd” value under setting [2] is 35.3 nM.
Regarding “GUGUACAGAGGAUAUACAGGAGCUAGGAAACUAGCAACCUCACAUGAGGAUCACCCAUGUAGAAGGCUGUACAC”, the “apparent Kd” value was determined as 251 nM under setting [1] and 66.7 nM under setting [2].
For “GGUGUGGCAGGAUAUACAUCGAAGGGUGCAAAGGGCUCGGCACAUGAGGAUCACCCAUGUAGAAGGGCCUACCA”, in that order: 14.9 nM and 20.7 nM.
With “UUAUGUGUCGUAGGAUAUCAUUAGAUUUGUAAUUUAAUUGUAAUUUACAUAUGAGAAGGACGUUUACAUGAGGAUCACCCAUGU”, the “apparent Kd” value turned out to be 15.9 nM under setting [1] and 14.6 nM under setting [2].
Turning to “UAUGUGUCAGGAUAUUAGUAGUAUAUAGAUAUAUAUAUUACUGAGAAGGGACAUGAGGAUCACCCAUGUACCUU”, the “apparent Kd” value came to 16.5 nM under setting [1] and 19.1 nM under setting [2].
The matching figures for “ACGCACGGAGGAUAUACAUGAGGAUCACCCAUGUCGGUGUAUUUUCGGCCAAAAUUUUGUAGAAGGCUGUCGUG”: 222 nM and 526 nM.
The matching figures for “CCGAGAAGGAGAGGAUAUGGACAUGAGGAUCACCCAUGUACAUGGGAAUAUAUACUGAAUUUUUACUAGAAGGCUUACAUAAAU”: 17.8 nM and 14 nM.
With “GGAUAGGACAGAGGAUAUACGUGCUAGAGAUACUAGCAAAAGUUCCUCACAUGAGGAUCACCCAUGUAGAAGGCUGUCCUAUCG”, the “apparent Kd” value is, setting by setting: under setting [1], 65.5 nM; under setting [2], 214 nM.
Turning to “AGCUCGGGUUAGGAUAUUCGCAGCAAGAUGACCGAAGAAGGGACCACAUGAGGAUCACCCAUGUUUGUUUAGAA”, the “apparent Kd” value by setting is: under setting [1], 25.9 nM; under setting [2], 24.5 nM.
Turning to “GCGUAACAUGAGGAUCACCCAUGUGCCCGAGAAUUCGGGCCGAGAAGGGUGACCGGACGUAUGGCACAGGAUAUCGACGUUUUG”, the “apparent Kd” value under setting [3] came out at 33.6 nM and the “apparent Kd” value under setting [4] turned out to be 48.4 nM.
As for “UGUGUGAGACAGGAUAUGCUGGAUGAGAGGCGGGUAGAAGGGUCUACAUGAGGAUCACCCAUGUGGCCGGUUGG”, the “apparent Kd” value reads like this: under setting [1], 17 nM; under setting [2], 16.9 nM.
For “AUUUUAUAAUAGAAGGUAGACUUCAUGAGGAUCACCCAUGUGUUGGUACUAAGGAUAUGUAAUAACAUGAGGAUCACCCAUGUU”, the “apparent Kd” value reads like this: under setting [3], 16.1 nM; under setting [4], 15.2 nM.
The matching figures for “GUAGCAUACCGAGGAUAUUCAACCGGAAACGGAACAUGAGGAUCACCCAUGUGGCGAAAGCCUUGGGAGAAGGCGGAAUGCUAC”: 77.5 nM and 20.6 nM.
For the sequence “GUACUGUAGUGAGGAUAUACGAGAUCGAUAGAUCGGCGAUCCAAUUAUACAUGAGGAUCACCCAUGUAGAAGGCACUUCAGUAC”, the “apparent Kd” value under setting [1] amounted to 8.75 nM and the “apparent Kd” value under setting [2] is 55.8 nM.
The matching figures for “CAGCUGAAUGUGAGGAUAUCUAGAGCUGCGGCUCUAGAGAAGGCACAUGAGGAUCACCCAUGUCUCAACAGCUG”: 40.7 nM and 294 nM.
With “GCGUUGAACGAGAAGGCCAAUACAUGAGGAUCACCCAUGUAGUGAAGUAUUGGAGGAUAUCGAUCGGCGUCUCAUGAGCAACGC”, the “apparent Kd” value came out at 7.49 nM under setting [1] and 19.6 nM under setting [2].
